Rows were chosen to be rich in hits. Some 9.6% of all compounds tested hit in one or more screens of this group.
bCat KO growth = beta-catenin-lacking colon tumor cell growth suppression | HCT116 beta-catenin knockout viability, CellTiter-Glo, 60 h; active compounds read low | viability, % at 10 µM | 140,000 compounds, 1.5% hits;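 active means viability at or under a set limit, the compound median less 4 SD, cut at about 6% in these data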;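 further: 0% = Hyamine 1622 control at 20 µM and 100% = untreated cell control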
TNAP act hiacc = activators of human TNAP at high phosphate acceptor concentration. P05186. purified TNAP, CDP-star luminescence, 1 M DEA, 30 min; active compounds read high; 0 = EDTA background, 1 = DMSO-only activity. activation factor at 20 µM. 200,000 tested, under 10 active;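 active means activation factor at least 2 at 20 µM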
Target sequence (P05186 whole entry, looked up): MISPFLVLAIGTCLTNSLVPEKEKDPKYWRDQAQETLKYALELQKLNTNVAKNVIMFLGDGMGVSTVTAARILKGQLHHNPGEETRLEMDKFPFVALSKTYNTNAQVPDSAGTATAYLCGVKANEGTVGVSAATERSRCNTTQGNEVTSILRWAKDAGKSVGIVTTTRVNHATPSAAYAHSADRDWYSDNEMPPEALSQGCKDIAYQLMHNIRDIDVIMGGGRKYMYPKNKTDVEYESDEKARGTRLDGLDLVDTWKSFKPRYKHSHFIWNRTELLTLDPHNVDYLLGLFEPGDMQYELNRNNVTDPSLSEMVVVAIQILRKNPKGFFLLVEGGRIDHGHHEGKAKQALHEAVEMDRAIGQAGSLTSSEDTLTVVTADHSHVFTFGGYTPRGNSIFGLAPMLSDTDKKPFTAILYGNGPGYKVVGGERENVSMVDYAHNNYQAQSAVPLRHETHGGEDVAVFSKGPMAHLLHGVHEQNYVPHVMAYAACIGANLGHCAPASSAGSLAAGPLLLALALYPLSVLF
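Measured by: Luminescent substrate turnover signal | Test system: Human TNAP | Input: TNAP 1/800 final | Dosing: 20 µM single point | Schedule: 30 min, room temperature | Controls: EDTA wells as negative control, DMSO wells as positive control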
TNAP inh hi DEA = inhibitors of human TNAP at high phosphate acceptor concentration; P05186; 200,000 compounds, 0.03% hits; AID 1135; purified TNAP, CDP-star luminescence, 1 M DEA; inhibition, % at 20 µM;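 active means over 50% inhibition of tissue-nonspecific alkaline phosphatase at 20 µM in the single-dose screen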;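 further: plate controls were DMSO wells for no effect and EDTA-quenched wells as full inhibition for full effect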
Lmaj promast = reduces viability of Leishmania major promastigotes; AID 1063; 200,000 compounds, 9% hits; resazurin fluorescence viability; inhibition, % at 10 µM; in the data active means inhibition above about 50%;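 further: promastigotes grown with compound for 44 hours at 28 °C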
TNAP inh no acc = blocks human TNAP activity with no phosphate acceptor present; 200,000 compounds, 0.26% hits; P05186; AID 1012; inhibition, % at 20 µM; purified TNAP, CDP-star luminescence, 30 min;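 active means tissue-nonspecific alkaline phosphatase inhibition above about 50% at 20 µM in the single-dose screen, limit read from the data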;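 further: 0% = DMSO negative control and 100% = EDTA positive control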
HCT116 PTEN-null = suppresses growth of cells with PTEN deletion. viability, % at 10 µM. 140,000 compounds, 1.2% hits. HCT116 PTEN-null viability, CellTiter-Glo, 60 h; active compounds read low;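 active means viability at or below a set limit, 4 SD under the median of all tested compounds, cut at about 3.7% in these data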;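 further: PTEN knockout HCT116 line with beta catenin targeted HCT116 as companion control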
* marks the source's active call; other numbers are inactive results; · = no result shown.

SMILES	bCat KO growth	TNAP act hiacc	TNAP inh hi DEA	Lmaj promast	TNAP inh no acc	HCT116 PTEN-null
CC(C)(C)NS(=O)(=O)c1ccc2nc(NC(=O)Cc3cccs3)sc2c1	65	1	5	95*	-1	55
O=C(c1cc(COc2ccc(F)cc2F)on1)N1CCSCC1	·	1	-4	-8	-10	·
CCn1cc(C(=O)NCCCN2CCC(C)CC2)c(=O)c2cc(S(=O)(=O)N3CCCC3)ccc21	82	1	-1	-2	-7	91
Cc1occc1-c1nnc(SCC(=O)Nc2ccccc2)n1CCc1ccccc1	85	1	3	66*	-6	85
CC(=O)c1cc(-c2ccccc2)n(CCC(=O)NC2CCCCC2)c1C	75	1	-1	83*	2	83
O=C(Nc1nnc(-c2cccc(F)c2)s1)Nc1ccccc1F	·	1.1	-6	-5	-6	·
COc1ccc(-c2cc(C(=O)NCCc3ccc(S(N)(=O)=O)cc3)c3ccccc3n2)cc1	·	1	0	-6	-9	·
COc1ccc(OCCNc2cc(N3CCCCC3)ccc2[N+](=O)[O-])cc1	61	0.9	6	6	10	72
CC(=O)/C=C/c1ccccc1O	·	1	4	39	-8	·
Cc1ccc(C(=O)N/N=C\c2cc3c(cc2Br)OCO3)s1	97	1.1	-7	-3	-10	95
Fc1cccc(CN2CCN3CCCC3C2C2CCCCC2)c1 (stereo unspecified)	70	1.1	-7	89*	-9	64
O=C(c1cc2sccc2n1Cc1ccc(F)cc1)N1CCN(c2nc3ccccc3s2)CC1	20	1	-4	84*	-8	24
COc1ccc(S(=O)(=O)Nc2ccc(O)c(Sc3ncn[nH]3)c2)cc1	97	0.9	5	-2	79*	89
CCOC(=O)c1ccccc1NC(=O)c1n[nH]c(=O)c2ccccc12	7	1	0	-6	-3	3.1*
c1ccc2c(NCC3CCCO3)nc(N3CCOCC3)nc2c1 (stereo unspecified)	·	1	-3	9	-4	·
CC(NC(=O)CSc1ccccc1C(=O)O)C1CC2CCC1C2 (stereo unspecified)	·	1	-2	-2	-4	·
O=C(Nc1ccc(NC(=O)C2CC2)cn1)c1ccccc1Cl	85	1	3	-6	-2	92
CC(=O)N1CC[n+]2c(-c3ccc(Cl)cc3)csc21	91	1	-1	-6	3	103
CCOc1cc(/C=C(\C#N)C(=O)NCC2CCCO2)ccc1OCC(N)=O (stereo unspecified)	·	1.1	-9	3	-14	·
Nc1nc(Cl)cc(N2CCC(c3cc(-c4ccc(Cl)cc4)n[nH]3)CC2)n1	8	1	-3	100*	32	11
CC(=O)N1CCN(S(=O)(=O)c2ccc(C)cc2)C1c1ccc(N(C)C)cc1 (stereo unspecified)	83	1.1	-5	2	-13	79
CCCS(=O)(=O)N1CCC(C(=O)NCCN2CCC(Cc3ccccc3)CC2)CC1	70	1	-3	23	18	72
CS(=O)(=O)c1ccc2nc(NC(=O)Cc3ccccc3)sc2c1	·	1	-3	3	-10	·
Cc1ccccc1N(CC(=O)NCCc1ccccc1)C(=O)c1ccc(N2CCCC2)nc1	91	1	-3	61*	-10	94
CCCCOCCCNc1ncnc2c1[nH]c1ccccc12	13	1.1	-6	80*	-23	14
SMILES	bCat KO growth	TNAP act hiacc	TNAP inh hi DEA	Lmaj promast	TNAP inh no acc	HCT116 PTEN-null
O=C(Nc1ccc(S(=O)(=O)NCC2CCCO2)cc1)c1ccc(Cl)cc1[N+](=O)[O-] (stereo unspecified)	·	1.1	-8	-7	-14	·
COc1ccc2oc(=O)c(C(=O)NCc3ccco3)cc2c1	·	1	-1	-2	-5	·
COc1ccc(CCNC(=S)NCc2ccc(Cl)c(Cl)c2)cc1OC	·	1.1	-6	2	-80	·
CCCNCC1C(Oc2ccc(Cl)cc2Cl)C(=O)N1c1cccc(C)c1C (stereo unspecified)	·	1	-4	72*	-21	·
Cc1ccc(NC(=O)c2sc3nc(CCl)[nH]c(=O)c3c2C)c(C)c1	·	1.1	-6	89*	-15	·
O=C(/C=C/c1ccccc1Cl)Nn1cnc2ccccc2c1=O	89	1	-2	79*	-16	86
CC(C)CC(C(=O)OCC(=O)c1c(N)n(C)c(=O)n(C)c1=O)N1C(=O)C2CC=CCC2C1=O (stereo unspecified)	·	1	-2	3	-11	·
CC(C(=O)Nc1cccc(Br)c1)c1ccc([N+](=O)[O-])cc1 (stereo unspecified)	72	1	-4	51*	4	58
COc1cccc(/C=N/NC(=O)c2ccc([N+](=O)[O-])cc2Cl)c1O	5.6*	0.9	6	99*	-39	6
O=C(NCCc1c[nH]c2ccccc12)C1CCN(c2nnc(N3CCCC3=O)s2)CC1	102	1	2	84*	-4	95
O=C(NNc1cccc(Cl)n1)Nc1cccc(Cl)c1	87	1	2	97*	5	87
CCCCCNC(=O)C1CC(=O)OC12CCCCC2 (stereo unspecified)	·	1	-5	-6	-8	·
S=C(Nc1ccc(Cl)c(Cl)c1)NC1CCN(Cc2ccccc2)CC1	3.8*	1.1	-5	95*	-24	8
CCOc1ccc(-n2c(SCc3nc(-c4cccs4)no3)nnc2-c2ccncc2)cc1	68	1	-5	62*	-12	68
CS(=O)(=O)N1CCc2cc(NC(=O)c3ccc(Cl)cc3Cl)ccc21	·	1.1	-7	-1	-17	·
C=CCn1c(SCC(=O)N2CCc3ccccc3C2)nnc1-c1ccncc1	95	1	-2	1	-11	99
N#CC(Sc1ccccn1)c1ccc(Cl)cc1 (stereo unspecified)	·	1	3	-3	0	·
CNC(=S)NC1CC2CCC(C1)N2Cc1ccccc1 (stereo unspecified)	91	1	2	86*	-2	89
COCCNC(=O)CN(C(=O)Cn1nnc2ccccc21)c1cc(C)cc(C)c1	·	1	0	-6	-4	·
O=C(/C=C/c1ccc(Cl)cc1)Nc1ccc(CN2CCOCC2)cc1	22	1	0	82*	-4	22
C/C(=N\N=C(N)N)c1ccc(Cl)c(Cl)c1	·	1.1	-5	101*	-7	·
